Reference: PubChem BioAssay AID623899 (Broad Institute, 2012)
Several values for one entry are separate records, joined by “and”; a condition that tells them apart may be missing. Identical values can stand only once. Activity calls are given as the source filed them.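 How the source made its calls: active means falling signal with AC50 at or below twice the highest valid dose tested for that sample; inconclusive means flat curve at 30 to 70% inhibition, or unreliable fit; inactive means the rest.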

What was measured:
[1] = tested on: C. albicans CaCi-2 growth, Alamar Blue fluorescence, 48 h; experiment: C. albicans growth inhibitors tested alone, no fluconazole – CaCi-2 strain, dry powder, plate reader, set 2, dose response (AID 623899)
In short: (§1)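 Test system – fluconazole-resistant C. albicans strain CaCi-2 · Input – inoculum OD600 0.00015 · Medium – MOPS-buffered RPMI 1640 defined medium with uridine, glucose, Pen/Strep · Doses – pinned compound, dose-response series · Incubation – compound exposure 48 h, 37 °C, humidified, static, then dye 2 h · Detection – Alamar Blue fluorescence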

[2] = as above; conditions: C. albicans CaCi-2 growth, Alamar Blue fluorescence, 48 h; at 26 µM (top of the series)
In short: as §1

| SMILES | AC50 [1] | activity change, negative = inhibition [2] |
| --- | --- | --- |
| O=C1NC(=S)N(c2ccccc2)C12CCCCC2 | > 52000 nM (inactive) | – |
| Cc1ccc(N2C(=S)NC(=O)C23CCC3)cc1 | – | -14.6% (inactive) |
| CCOC(=O)N1C(=O)N(c2ccc(C)cc2)C2(CCCCC2)C1=O | – | -28.5% (inactive) |
| Cc1ccc(N2C(=S)N(C(=O)Oc3ccccc3)C(=O)C23CCCCC3)cc1 | – | 9.01% (inactive) |
| CCOC(=O)N1C(=S)N(c2ccc(C)cc2)C(=O)C12CCCCC2 | – | 6.88% (inactive) |
| CCOC(=O)N1C(=O)C2(CCCCC2)N(c2ccc(OC)cc2)C1=S | 1780 nM | – |
| CCOC(=O)N1C(=O)C2(CCCCC2)N(c2ccc(C(C)C)cc2)C1=S | – | -19.6% (inactive) |
| Cc1ccc(N2C(=S)NC(=O)C2(C)C)cc1 | – | 2.43% (inactive) |
| Cc1ccc(N2C(=O)C(=O)NC2=S)cc1 | – | 9.23% (inactive) |
| Cc1ccc(N2C(=O)C3(CCCCC3)NC2=S)cc1 | – | 9.21% (inactive) |
| CCOC(=O)N1C(=O)C2(CCCC2)N(c2ccc(C)cc2)C1=S | 9790 nM | – |
| Cc1ccc(N2C(=S)NC(=O)C23CCCC3)cc1 | – | 7.79% (inactive) |
| CCCc1ccc(N2C(=S)N(C(=O)OCC)C(=O)C23CCCCC3)cc1 | 6910 nM | – |
| Cc1ccc(N2C(=S)N(C(=O)OCc3ccccc3)C(=O)C23CCCCC3)cc1 | – | 1.35% (inactive) |
| CCOC(=O)N1C(=O)C2(CCCCC2)N(c2ccc(F)cc2)C1=S | < 100 nM | – |
| Cc1ccc(N2CC(=O)NC2=O)cc1 | – | -7.46% (inactive) |
| CCOC(=O)N1C(=O)C2(CCCCC2)N(c2ccc(CC)cc2)C1=S | 1900 nM | – |
| CCOC(=O)N1C(=O)C2(CCCCC2)N(c2ccc(Cl)cc2)C1=S | < 100 nM | – |
| Cc1ccc(N2C(=S)N(S(C)(=O)=O)C(=O)C23CCCCC3)cc1 | – | 8.47% (inactive) |
| CCOC(=O)N1C(=O)C2(CCCCC2)N(Cc2ccccc2)C1=S | 3760 nM | – |
| CCOC(=O)N1C(=O)C2(CCCCC2)N(c2cccc(C)c2)C1=S | 189 nM | – |
| Cc1ccc(N2C(=S)NC(=O)C23CCCCC3)cc1 | > 52000 nM (inactive) | – |
| CCCCN1C(=O)N(c2ccc(C)cc2)C2(CCCCC2)C1=S | > 52000 nM (inactive) | – |
| O=C1NC(=S)N(Cc2ccccc2)C12CCCCC2 | – | 0.564% (inactive) |
| COC(=O)N1C(=O)C2(CCCCC2)N(c2ccc(C)cc2)C1=S | 1890 nM | – |
| Cc1ccc(N2C(=S)N(C(=O)OC(C)C)C(=O)C23CCCCC3)cc1 | 8740 nM | – |

| SMILES | AC50 [1] | activity change, negative = inhibition [2] |
| --- | --- | --- |
| Cc1ccc(N2C(=S)N(C)C(=O)C23CCCCC3)cc1 | – | -8.14% (inactive) and -15.3% (inactive) |
| CCCC(=O)N1C(=O)C2(CCCCC2)N(c2ccc(C)cc2)C1=S | – | 15.2% (inactive) |
| Cc1ccc(N2C(=O)NC(=O)C23CCCCC3)cc1 | – | 14.7% (inactive) |
| CCOC(=O)N1C(=O)C2(CCCCC2)N(c2ccc(C#N)cc2)C1=S | < 100 nM | – |
| CCCCN1C(=O)C2(CCCCC2)N(c2ccc(C)cc2)C1=S | > 52000 nM (inactive) | – |
| CCCCN1C(=O)N(c2ccc(C)cc2)C2(CCCCC2)C1=O | – | 9.77% (inactive) |
| Cc1ccc(N2C(=S)NC(=O)C23CCOCC3)cc1 | – | -17.4% (inactive) |
| CCOC(=O)N1C(=O)C2(CCCCC2)NC1=S | – | 0.477% (inactive) |
| CCOC(=O)N1C(=O)C2(CCC2)N(c2ccc(C)cc2)C1=S | – | 18% (inactive) |
| CCOC(=O)N1C(=S)N(c2ccc(C)cc2)C2(CCCCC2)C1=NCc1ccccc1 | – | 3.84% (inactive) |
| O=C1NC(=S)NC12CCCCC2 | – | 4.86% (inactive) |
| CCOC(=O)N1C(=O)C(C)(C)N(c2ccc(C)cc2)C1=S | – | 17.8% (inactive) |
| CCOC(=O)N1C(=O)C2(CCCCC2)N(c2ccc(C(F)(F)F)cc2)C1=S | 841 nM | – |
| Cc1ccc(N2CC(=O)NC2=S)cc1 | – | -6.22% (inactive) |
| CCOC(=O)N1C(=O)C2(CCCCC2)N(c2ccccc2)C1=S | 148 nM | – |
| Cc1ccc(N2C(=O)N(C)C(=O)C23CCCCC3)cc1 | – | 8.26% (inactive) |
| O=C1NC(=S)N(c2ccc(F)cc2)C12CCCCC2 | – | -13.4% (inactive) |
| CCOC(=O)N1C(=S)NC(=O)C12CCCCC2 | – | 6.84% (inactive) |
| CCOC(=O)N1C(=O)C2(CCCCC2)N(c2ccccc2C)C1=S | 1200 nM | – |
| CCOC(=O)N1C(=O)C2(CCOCC2)N(c2ccc(C)cc2)C1=S | 20600 nM | – |
| CCOC(=O)N1C(=O)C2(CCCCC2)N(c2ccc(C)cc2)C1=S | 359 nM and 303 nM | – |
| CCCOC(=O)N1C(=O)C2(CCCCC2)N(c2ccc(C)cc2)C1=S | 5900 nM | – |
| CC(C)N1C(=S)NC(=O)C12CCCCC2 | – | -4.41% (inactive) |
| CCOC(=O)N1C(=O)C2(CCCCC2)N(C(C)C)C1=S | – | -20% (inactive) |
| CC1/C=C/C=C\C=C\C=C\C=C\C=C\C=C\C(O[C@H]2OC(C)C(O)C(N)C2O)CC2OC(O)(CC(O)CC(O)C(O)CCC(O)CC(O)CC(=O)OC(C)C(C)C1O)CC(O)C2C(=O)O (stereo partly specified) | < 10 nM | – |
